# Measured values: ChEMBL document CHEMBL1121744, “Synthesis and antihypertensive activity of a series of 8-substituted 1-oxa-3,8-diazaspiro[4.5]decan-2-ones” (J Med Chem, 1981)
# Activity calls are given as the source filed them. The calls are words filed in the database; no cut-off is given here.
# What was measured:
# Rattus norvegicus [1] = assay: The antihypertensive activity as percentage fall in systolic blood pressure in spontaneously hypertensive rats after a period of 3 hr for a dose of 50 mg/kg po
# Rattus norvegicus [2] = assay: The antihypertensive activity as percentage fall in systolic blood pressure in spontaneously hypertensive rats after a period of 2 hr for a dose of 50 mg/kg po
# Canis familiaris = assay: Percent inhibition of the pressor responses to 0.75 ug/kg iv norepinephrine in pentobarbital-anesthetized dogs for a dose of 0.316 mg/kg; format: functional; details: Canis lupus familiaris
# Summary of the method: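 Pentobarbital-anesthetized dogs (35 mg/kg iv) with femoral arterial pressure recording. Epinephrine (1 μg/kg), norepinephrine (0.75 μg/kg) and phenylephrine (7.5 μg/kg) iv challenges were given about every 10 min before and after rising iv test doses, which were spaced 90 min apart. Value is % inhibition of the pressor response.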
# Rattus norvegicus [3] = assay: The antihypertensive activity as percentage fall in systolic blood pressure in spontaneously hypertensive rats after a period of 2 hr for a dose of 25 mg/kg po; NS=Not significant; format: functional, organism-based; parameters: dose 25 mg/kg; details: Artery
# Summary of the method: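 Male Okamoto-Aoki SHR, trained, in groups of four matched for mean systolic pressure; one group per run received water vehicle. Oral dosing in water (0.1 mL per 10 g) on two consecutive mornings. After the day-2 dose, rats were restrained at 30.0 ± 1.0 °C. Systolic pressure was read by tail cuff (inflated to 300 mmHg, first pulse) at 1–4 h. % fall is versus the untreated control group, by 1-tail t test (p ≤ 0.05).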
SMILES,Decrease in blood pressure (Rattus norvegicus [1]),Decrease in blood pressure (Rattus norvegicus [2]),inhibition in vivo at 0.316 mg/kg (Canis familiaris),Decrease in blood pressure (Rattus norvegicus [3])
O=C1NCC2(CCN(CCc3c[nH]c4ccccc34)CC2)O1,8%,10%,,
CN1CC2(CCN(CC(O)C3COc4ccccc4O3)CC2)OC1=O (centres undefined),,,41%,inactive
